From ChEMBL document CHEMBL4765319, “Identification of a new series of flavopiridol-like structures as kinase inhibitors with high cytotoxic potency” (Eur J Med Chem, 2020)

Assays:
SK-OV-3 = assay: Antiproliferative activity against human SKOV3 cells assessed as reduction in cell viability incubated for 72 hrs by CellTiter-Blue fluorescence assay; details: SK-OV-3, 72 h
CDK2/Cyclin A2 = CDK2/Cyclin A2 (Homo sapiens, UniProt P24941); assay: Inhibition of human CDK2/cyclin A in presence of ATP by ADP-glo luminescent assay; format: protein-complex assay
In short: (§1)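 Human kinases tested over roughly 0.0003–10 μM by ADP-Glo luminescence with 10 μM ATP, in duplicate. IC50 is taken from dose-response curves.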

[1] = biological target: T1, Glycogen synthase kinase-3 beta (Homo sapiens, UniProt P49841); assay: Inhibition of human GSK3beta assessed as residual activity at 10 uM in presence of ATP by ADP-glo luminescent assay relative to control
In short: (§2)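 Human kinases assayed by ADP-Glo luminescence with 10 μM ATP, compound at 10 or 1 μM. Activity is expressed as % of maximal activity relative to a DMSO control, mean n = 2.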
Target sequence in this assay (P49841 whole entry, looked up): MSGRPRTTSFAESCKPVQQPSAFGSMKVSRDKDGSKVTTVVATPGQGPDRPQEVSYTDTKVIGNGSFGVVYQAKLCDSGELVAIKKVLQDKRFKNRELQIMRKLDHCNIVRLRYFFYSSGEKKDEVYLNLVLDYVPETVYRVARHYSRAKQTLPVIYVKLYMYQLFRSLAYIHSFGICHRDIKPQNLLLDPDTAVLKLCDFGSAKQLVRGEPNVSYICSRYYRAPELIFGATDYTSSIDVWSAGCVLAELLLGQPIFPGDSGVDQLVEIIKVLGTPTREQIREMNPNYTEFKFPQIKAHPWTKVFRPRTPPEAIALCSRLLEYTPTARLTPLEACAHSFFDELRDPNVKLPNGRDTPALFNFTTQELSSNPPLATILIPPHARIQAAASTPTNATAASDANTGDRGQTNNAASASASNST

[2] = biological target: T1, Glycogen synthase kinase-3 beta; assay: Inhibition of human GSK3beta in presence of ATP by ADP-glo luminescent assay
In short: as §1
Target sequence in this assay (P49841 whole entry): as the sequence (P49841 whole entry, looked up) above

PC-3 = assay: Antiproliferative activity against human PC-3 cells assessed as reduction in cell viability incubated for 72 hrs by CellTiter-Blue fluorescence assay; details: PC-3, 72 h
Plasmodium falciparum [3] = assay: Inhibition of Plasmodium falciparum GSK3 assessed as residual activity at 10 uM in presence of ATP by ADP-glo luminescent assay relative to control
In short: (§3)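 Recombinant P. falciparum GSK3, bacterially expressed, in buffer A (10 mM MgCl2, 1 mM EGTA, 1 mM DTT, 25 mM Tris-HCl pH 7.5, 50 μg/ml heparin). Substrate 0.010 μg/μl GS-1 peptide, 10 μM ATP, ADP-Glo luminescence. Compound at 10 or 1 μM; % residual activity vs DMSO control, mean n = 2.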

NCI-N87 = assay: Antiproliferative activity against human NCI-N87 cells assessed as reduction in cell viability incubated for 72 hrs by CellTiter-Blue fluorescence assay; details: NCI-N87, 72 h
Sus scrofa [4] = species: Sus scrofa; assay: Inhibition of porcine GSK3alpha/beta assessed as residual activity at 10 uM in presence of ATP by ADP-glo luminescent assay relative to control
In short: (§4)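 Porcine brain GSK3α/β, native and affinity-purified. Assayed by ADP-Glo luminescence with 10 μM ATP and 0.010 μg/μl GS-1 peptide substrate. Buffer A: 10 mM MgCl2, 1 mM EGTA, 1 mM DTT, 25 mM Tris-HCl pH 7.5, 50 μg/ml heparin. Compound tested at 10 or 1 μM. Result is % of maximal activity versus DMSO control, mean of n = 2.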

Plasmodium falciparum [5] = assay: Inhibition of Plasmodium falciparum GSK3 assessed as residual activity at 1 uM in presence of ATP by ADP-glo luminescent assay relative to control
In short: as §3

Leishmania major [6] = assay: Inhibition of Leishmania major CK1 assessed as residual activity at 10 uM in presence of ATP by ADP-glo luminescent assay relative to control
Sus scrofa [7] = species: Sus scrofa; assay: Inhibition of porcine CK1delta/epsilon assessed as residual activity at 10 uM in presence of ATP by ADP-glo luminescent assay relative to control
[8] = biological target: T2, CDK2/Cyclin A2 (Homo sapiens) (UniProt P24941+P20248); assay: Inhibition of human CDK2/cyclin A assessed as residual activity at 1 uM in presence of ATP by ADP-glo luminescent assay relative to control; format: protein-complex assay
In short: as §2

[9] = biological target: T1, Glycogen synthase kinase-3 beta; assay: Inhibition of human GSK3beta assessed as residual activity at 1 uM in presence of ATP by ADP-glo luminescent assay relative to control
In short: as §2
Target sequence in this assay (P49841 whole entry, looked up): as above

[10] = biological target: T2, CDK2/Cyclin A2 (Homo sapiens); assay: Inhibition of human CDK2/cyclin A assessed as residual activity at 10 uM in presence of ATP by ADP-glo luminescent assay relative to control; format: protein-complex assay
In short: as §2

Sus scrofa [11] = species: Sus scrofa; assay: Inhibition of porcine CK1delta/epsilon assessed as residual activity at 1 uM in presence of ATP by ADP-glo luminescent assay relative to control
Sus scrofa [12] = species: Sus scrofa; assay: Inhibition of porcine GSK3alpha/beta assessed as residual activity at 1 uM in presence of ATP by ADP-glo luminescent assay relative to control
In short: as §4

[13] = biological target: T3, CDK9/cyclin T1 (Homo sapiens) (UniProt O60563+P50750); assay: Inhibition of human CDK9/cyclin T assessed as residual activity at 10 uM in presence of ATP by ADP-glo luminescent assay relative to control; format: protein-complex assay
In short: as §2

Leishmania major [14] = assay: Inhibition of Leishmania major CK1 assessed as residual activity at 1 uM in presence of ATP by ADP-glo luminescent assay relative to control
MIA PaCa-2 = assay: Antiproliferative activity against human MIA PaCa-2 cells assessed as reduction in cell viability incubated for 72 hrs by CellTiter-Blue fluorescence assay; details: MIA PaCa-2, 72 h
CDK9/cyclin T1 = CDK9/cyclin T1 (Homo sapiens, UniProt P50750); assay: Inhibition of human CDK9/cyclin T in presence of ATP by ADP-glo luminescent assay; format: protein-complex assay
In short: as §1

[15] = biological target: T4, Cyclin-dependent kinase 5/CDK5 activator 1 (Homo sapiens) (UniProt Q00535+Q15078); assay: Inhibition of human CDK5/p25 assessed as residual activity at 1 uM in presence of ATP by ADP-glo luminescent assay relative to control; format: protein-complex assay
In short: as §2

[16] = biological target: Cyclin-dependent kinase 5/CDK5 activator 1 (Homo sapiens, UniProt Q00535); assay: Inhibition of human CDK5/p25 in presence of ATP by ADP-glo luminescent assay; format: protein-complex assay
In short: as §1

SK-BR-3 = assay: Antiproliferative activity against human SK-BR-3 cells assessed as reduction in cell viability incubated for 72 hrs by CellTiter-Blue fluorescence assay; details: SK-BR-3, 72 h
K562 = assay: Antiproliferative activity against human K562 cells assessed as reduction in cell viability incubated for 72 hrs by CellTiter-Blue resazurin fluorescence assay; details: K562, 72 h
[17] = biological target: T4, Cyclin-dependent kinase 5/CDK5 activator 1 (Homo sapiens); assay: Inhibition of human CDK5/p25 assessed as residual activity at 10 uM in presence of ATP by ADP-glo luminescent assay relative to control; format: protein-complex assay
In short: as §2

HCT-116 = assay: Antiproliferative activity against human HCT-116 cells assessed as reduction in cell viability incubated for 72 hrs by CellTiter-Blue fluorescence assay; details: HCT-116, 72 h
[18] = biological target: T3, CDK9/cyclin T1 (Homo sapiens); assay: Inhibition of human CDK9/cyclin T assessed as residual activity at 1 uM in presence of ATP by ADP-glo luminescent assay relative to control; format: protein-complex assay
In short: as §2

T4 sequence (Q00535 whole entry): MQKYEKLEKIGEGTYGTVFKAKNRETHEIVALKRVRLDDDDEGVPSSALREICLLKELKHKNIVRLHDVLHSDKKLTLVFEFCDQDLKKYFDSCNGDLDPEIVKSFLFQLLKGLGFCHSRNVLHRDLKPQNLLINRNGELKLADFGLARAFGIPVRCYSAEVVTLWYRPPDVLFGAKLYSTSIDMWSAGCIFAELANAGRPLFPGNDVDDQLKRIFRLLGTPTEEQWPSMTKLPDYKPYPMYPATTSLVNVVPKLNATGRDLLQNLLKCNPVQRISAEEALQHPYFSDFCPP
T4 sequence (Q15078 99-307 partner limits assumed): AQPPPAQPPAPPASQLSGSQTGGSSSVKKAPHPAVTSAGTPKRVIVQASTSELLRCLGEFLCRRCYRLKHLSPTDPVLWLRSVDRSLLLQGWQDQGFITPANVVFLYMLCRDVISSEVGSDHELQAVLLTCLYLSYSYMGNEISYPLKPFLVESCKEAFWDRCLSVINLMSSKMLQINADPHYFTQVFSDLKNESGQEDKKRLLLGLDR
Cyclin-dependent kinase 5/CDK5 activator 1, sequence (Q00535 whole entry): as the sequence (Q00535 whole entry) above
Cyclin-dependent kinase 5/CDK5 activator 1, sequence (Q15078 whole entry, further chain): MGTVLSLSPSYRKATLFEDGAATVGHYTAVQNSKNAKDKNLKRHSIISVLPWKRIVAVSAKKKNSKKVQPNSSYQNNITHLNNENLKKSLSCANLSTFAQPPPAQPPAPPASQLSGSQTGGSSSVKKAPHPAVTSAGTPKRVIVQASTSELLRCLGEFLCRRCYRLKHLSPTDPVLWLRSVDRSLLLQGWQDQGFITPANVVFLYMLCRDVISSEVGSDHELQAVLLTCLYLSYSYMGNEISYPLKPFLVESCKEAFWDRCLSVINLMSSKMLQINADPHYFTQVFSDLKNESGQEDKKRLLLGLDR
CDK9/cyclin T1, sequence (O60563 whole entry): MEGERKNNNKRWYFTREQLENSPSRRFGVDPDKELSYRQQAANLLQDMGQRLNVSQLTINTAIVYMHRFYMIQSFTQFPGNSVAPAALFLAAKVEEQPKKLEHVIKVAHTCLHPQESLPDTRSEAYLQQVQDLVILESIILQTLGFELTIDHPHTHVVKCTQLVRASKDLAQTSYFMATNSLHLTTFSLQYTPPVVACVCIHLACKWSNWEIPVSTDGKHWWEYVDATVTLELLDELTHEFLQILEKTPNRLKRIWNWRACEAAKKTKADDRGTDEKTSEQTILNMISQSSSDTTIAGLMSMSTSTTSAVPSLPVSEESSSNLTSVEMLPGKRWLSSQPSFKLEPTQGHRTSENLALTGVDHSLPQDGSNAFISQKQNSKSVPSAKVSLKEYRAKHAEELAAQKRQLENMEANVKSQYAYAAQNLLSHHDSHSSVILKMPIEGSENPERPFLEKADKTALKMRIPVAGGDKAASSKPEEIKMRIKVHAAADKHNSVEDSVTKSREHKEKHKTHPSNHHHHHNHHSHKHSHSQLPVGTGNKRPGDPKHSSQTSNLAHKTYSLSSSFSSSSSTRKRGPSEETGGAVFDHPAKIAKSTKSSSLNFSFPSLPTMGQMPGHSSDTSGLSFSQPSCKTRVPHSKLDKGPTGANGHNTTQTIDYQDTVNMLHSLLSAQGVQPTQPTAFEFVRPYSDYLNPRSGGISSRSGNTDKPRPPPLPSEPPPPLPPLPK
CDK9/cyclin T1, sequence (P50750 whole entry): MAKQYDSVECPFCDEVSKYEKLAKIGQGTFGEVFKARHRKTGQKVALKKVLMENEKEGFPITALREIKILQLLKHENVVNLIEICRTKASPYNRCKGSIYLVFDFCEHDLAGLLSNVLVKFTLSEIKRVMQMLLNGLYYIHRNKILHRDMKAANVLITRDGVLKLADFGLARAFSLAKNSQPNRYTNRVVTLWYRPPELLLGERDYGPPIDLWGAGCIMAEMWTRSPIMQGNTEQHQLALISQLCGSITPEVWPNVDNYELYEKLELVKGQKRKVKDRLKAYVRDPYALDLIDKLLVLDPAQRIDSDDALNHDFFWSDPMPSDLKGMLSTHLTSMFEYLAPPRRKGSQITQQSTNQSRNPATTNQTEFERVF

In the case of `CN1CC=C(c2c(O)cc(O)c3c(=O)cc(-c4ccc(SCCC(=O)NO)cc4)oc23)CC1`, the IC50 (SK-OV-3) is reported as greater than 10 µM.
Compound `CN1CC=C(c2c(O)cc(O)c3c(=O)cc(-c4ccc(S[C@@H]5O[C@@H](CO)C(O)C(O)[C@@H]5O)cc4)oc23)CC1` (single isomer, unassigned) has an IC50 (SK-OV-3) greater than 10 µM.
With `CN1CC=C(c2c(O)cc(O)c3c(=O)cc(-c4ccc(Sc5nc(-c6ccccc6)c[nH]5)cc4)oc23)CC1` the IC50 (CDK2/Cyclin A2) was 469 nM, the Activity [1] was 6% and the IC50 [2] was 356 nM. The IC50 (PC-3) was 243 nM, the Activity (Plasmodium falciparum [3]) was greater than 100% and the IC50 (NCI-N87) was 4800 nM. It also gave an Activity (Sus scrofa [4]) of 11%, an Activity (Plasmodium falciparum [5]) greater than 100% and an Activity (Leishmania major [6]) of 54%. For the same compound, the Activity (Sus scrofa [7]) was 43%, the Activity [8] was 33% and the Activity [9] was 25%. The Activity [10] was 14%, the Activity (Sus scrofa [11]) was 78% and the Activity (Sus scrofa [12]) was 53%. The Activity [13] was 0%, the Activity (Leishmania major [14]) was 88% and the IC50 (SK-OV-3) was 0.295 µM. It also gave an IC50 (MIA PaCa-2) of 448 nM, an IC50 (CDK9/cyclin T1) of 9 nM and an Activity [15] of 10%. The IC50 [16] was 195 nM, the IC50 (SK-BR-3) was 352 nM and the IC50 (K562) was 300 nM. The Activity [17] was 5%, the IC50 (HCT-116) was 173 nM and the Activity [18] was 2%.
For `CN1CC[C@H](c2c(O)cc(O)c3c(=O)cc(-c4ccccc4Cl)oc23)[C@H](O)C1` [ALVOCIDIB], the Activity [1] was 10%, the Activity (Plasmodium falciparum [3]) was 70% and the IC50 (NCI-N87) was 111 nM. The Activity (Sus scrofa [4]) was 16%, the Activity (Plasmodium falciparum [5]) was greater than 100% and the Activity (Leishmania major [6]) was 61%. The Activity (Sus scrofa [7]) was 78%, the Activity [8] was 26% and the Activity [9] was 50%. It also gave an Activity [10] of 11%, an Activity (Sus scrofa [11]) greater than 100% and an Activity (Sus scrofa [12]) of 70%. For the same compound, the Activity [13] was 1%, the Activity (Leishmania major [14]) was greater than 100% and the IC50 (SK-OV-3) was 0.22 µM. For the same compound, the IC50 (MIA PaCa-2) was 320 nM, the Activity [15] was 36% and the IC50 (SK-BR-3) was 75 nM. It also gave an IC50 (K562) of 125 nM, an Activity [17] of 13% and an Activity [18] of 5%.
Compound `CC(=O)OC[C@@H]1O[C@@H](Sc2ccc(-c3cc(=O)c4c(O)cc(O)c(C5=CCN(C)CC5)c4o3)cc2)[C@@H](OC(C)=O)[C@H](OC(C)=O)[C@H]1OC(C)=O` has an IC50 (SK-OV-3) greater than 10 µM.
`CN1CC=C(c2c(O)cc(O)c3c(=O)cc(-c4ccc(Sc5ncccn5)cc4Cl)oc23)CC1` showed an IC50 (SK-OV-3) greater than 10 µM.
With `CN1CC=C(c2c(O)cc(O)c3c(=O)cc(-c4ccc(Sc5ccc(C(=O)O)cn5)cc4)oc23)CC1` the IC50 (SK-OV-3) was greater than 10 µM.
`CN1CC=C(c2c(O)cc(O)c3c(=O)cc(-c4ccc(Sc5ncccn5)cc4)oc23)CC1` showed an IC50 (SK-OV-3) greater than 10 µM.
`CN1CC=C(c2c(O)cc(O)c3c(=O)cc(-c4ccc(Sc5nc6ccccc6[nH]5)cc4Cl)oc23)CC1` gave an IC50 (CDK2/Cyclin A2) of 1560 nM, an Activity [1] of 4% and an IC50 [2] of 216 nM. For the same compound, the IC50 (PC-3) was 326 nM, the Activity (Plasmodium falciparum [3]) was 64% and the IC50 (NCI-N87) was 12 nM. The Activity (Sus scrofa [4]) was 4%, the Activity (Plasmodium falciparum [5]) was greater than 100% and the Activity (Leishmania major [6]) was 35%. It also gave an Activity (Sus scrofa [7]) of 48%, an Activity [8] of 46% and an Activity [9] of 14%. The Activity [10] was 22%, the Activity (Sus scrofa [11]) was 86% and the Activity (Sus scrofa [12]) was 43%. It also gave an Activity [13] of 3%, an Activity (Leishmania major [14]) of 81% and an IC50 (SK-OV-3) of 0.333 µM. The IC50 (MIA PaCa-2) was 361 nM, the IC50 (CDK9/cyclin T1) was 15 nM and the Activity [15] was 42%. For the same compound, the IC50 [16] was 550 nM, the IC50 (SK-BR-3) was 66.6 nM and the IC50 (K562) was 36 nM. The Activity [17] was 14%, the IC50 (HCT-116) was 170 nM and the Activity [18] was 2%.
`CN1CC=C(c2c(O)cc(O)c3c(=O)cc(-c4ccc(Sc5ccc6ccccc6n5)cc4)oc23)CC1` gave an IC50 (SK-OV-3) of 3.8 µM.
In the case of `COC(=O)[C@@H](CSc1ccc(-c2cc(=O)c3c(O)cc(O)c(C4=CCN(C)CC4)c3o2)cc1)NC(=O)OC(C)(C)C`, the IC50 (SK-OV-3) is reported as 7.79 µM.
